The record followed here is ChEMBL document CHEMBL4610112, “Novel Pyrrolopyridone Bromodomain and Extra-Terminal Motif (BET) Inhibitors Effective in Endocrine-Resistant ER+ Breast Cancer with Acquired Resistance to Fulvestrant and Palbociclib” (J Med Chem, 2020).

pIC50: −log10 of the molar value. Activity calls are given as the source filed them. The calls are words filed in the database; no cut-off is given here.

The pIC50 is the IC50 on a negative log10 scale, so that one unit is a factor of ten. In general, inhibition refers to the drop in the measured response relative to a control, in per cent. A low value points to a response near the control.

Series [1] deals with T1, Bromodomain-containing protein 4 (Homo sapiens, UniProt O60885). Put plainly: Displacement of APC-labeled biotinylated-avidin from Euphorium-chelated recombinant human BRD4 bromodomain 1 expressed in Escherichia coli preincubated for 15 mins followed by APC-labeled biotinylated-avidin addition and measured after 1 hr under dark condition by TR-FRET assay. A general note: In TR-FRET formats the signal depends on donor and acceptor labels being close together.

Series [2] can be described thus: Growth inhibition of fulvestrant-resistant human MCF7:CFR cells measured after 5 days by Hoechst 33342 dye based imaging analysis. The class given is functional, cell-based. To be noted: 120 h. A digest of the protocol: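 MCF-7:CFR cells kept 2 days in phenol red-free RPMI 1640 with 10% charcoal–dextran FBS, then seeded at 2000 cells/well. Single treatment at 0.1 nM–10 μM (0.1% DMSO final) for 5 days. Nuclei stained with Hoechst 33342 and counted by imaging. Survival normalized to DMSO (100%) and JQ1 3 μM (0%). Mean ± SEM from at least two passages, triplicates in each.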

The target in a further series is CYP3A4 (Homo sapiens, UniProt P08684). Kind of series: Inhibition of human CYP3A4 at 10 uM. It is filed as ADME.
CYP3A4, sequence (P08684 whole entry): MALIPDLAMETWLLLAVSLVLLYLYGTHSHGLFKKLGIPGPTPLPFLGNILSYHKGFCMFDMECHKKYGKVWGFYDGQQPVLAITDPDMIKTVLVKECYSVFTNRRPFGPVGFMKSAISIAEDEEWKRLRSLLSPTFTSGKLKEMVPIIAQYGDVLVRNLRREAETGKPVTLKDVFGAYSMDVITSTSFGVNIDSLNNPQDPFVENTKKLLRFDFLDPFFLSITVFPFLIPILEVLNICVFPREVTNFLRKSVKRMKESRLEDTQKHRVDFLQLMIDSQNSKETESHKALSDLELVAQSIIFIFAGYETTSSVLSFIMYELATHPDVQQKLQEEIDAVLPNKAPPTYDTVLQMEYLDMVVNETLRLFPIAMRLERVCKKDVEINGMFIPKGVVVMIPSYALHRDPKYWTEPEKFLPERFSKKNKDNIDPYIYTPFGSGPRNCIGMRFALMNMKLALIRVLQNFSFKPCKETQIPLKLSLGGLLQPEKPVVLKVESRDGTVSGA
In series [3] the test system is MCF7:CFR. Kind of series: Growth inhibition of fulvestrant-resistant human MCF7:CFR 3D spheroid cells at 100 nM supplemented with fresh medium containing compound every 2 to 3 days for 9 days by celltitre-glo assay relative to control. It is filed as functional. In a few lines:
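MCF-7:CFR cells seeded at 1000 cells/well in ultralow-attachment round-bottom plates and grown 24 h untreated as spheroids. Half the medium then replaced with 2× treatment medium, repeated every 2–3 days. Viability read by CellTiter-Glo 3D luminescence at day 9 and normalized to blank (medium plus reagent).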

For series [4], the system named is MCF7:CFR. Put plainly: Down regulation of c-MYC gene expression in fulvestrant-resistant human MCF7:CFR cells at 100 nM measured after 24 hrs. The class given is functional, cell-based. A digest of the protocol: (§1)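 MCF-7:CFR cells exposed to compound at 100 nM, with DMSO (0.01%) as control, for 24 h. RNA extracted and analysed by RNA-seq. Values are log2-fold changes in gene expression against the vehicle control.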

Series [5] deals with MCF7:CFR. Put plainly: Down regulation of n-MYC gene expression in fulvestrant-resistant human MCF7:CFR cells at 100 nM measured after 24 hrs. It is filed as functional, cell-based. A digest of the protocol: as §1
Series [6] deals with MCF7:CFR. Put plainly: Growth inhibition of fulvestrant-resistant human MCF7:CFR cells at < 300 nM treated for 3 hrs followed by compound washout and measured after 5 days by Hoechst 33342 dye based imaging analysis. The class given is functional, cell-based.
Series [7] has as its system MCF7:CFR. Put plainly: Up regulation of CDKN1B gene expression in fulvestrant-resistant human MCF7:CFR cells at 100 nM measured after 24 hrs. The class given is functional, cell-based. A digest of the protocol:
as §1

Series [8] has as its system MCF7:CFR. Kind of series: Down regulation of cyclin-D gene expression in fulvestrant-resistant human MCF7:CFR cells at 100 nM measured after 24 hrs. It is filed as functional, cell-based. A digest of the protocol:
as §1

A further series addresses CYP2A6 (Homo sapiens, UniProt P11509). Kind of series: Inhibition of human CYP2A6 at 10 uM. It is filed as ADME.
The target of a further series is CYP2D6 (Homo sapiens, UniProt P10635). Kind of series: Inhibition of human CYP2D6 at 10 uM. It is filed as ADME.
CYP2D6, sequence (P10635 whole entry): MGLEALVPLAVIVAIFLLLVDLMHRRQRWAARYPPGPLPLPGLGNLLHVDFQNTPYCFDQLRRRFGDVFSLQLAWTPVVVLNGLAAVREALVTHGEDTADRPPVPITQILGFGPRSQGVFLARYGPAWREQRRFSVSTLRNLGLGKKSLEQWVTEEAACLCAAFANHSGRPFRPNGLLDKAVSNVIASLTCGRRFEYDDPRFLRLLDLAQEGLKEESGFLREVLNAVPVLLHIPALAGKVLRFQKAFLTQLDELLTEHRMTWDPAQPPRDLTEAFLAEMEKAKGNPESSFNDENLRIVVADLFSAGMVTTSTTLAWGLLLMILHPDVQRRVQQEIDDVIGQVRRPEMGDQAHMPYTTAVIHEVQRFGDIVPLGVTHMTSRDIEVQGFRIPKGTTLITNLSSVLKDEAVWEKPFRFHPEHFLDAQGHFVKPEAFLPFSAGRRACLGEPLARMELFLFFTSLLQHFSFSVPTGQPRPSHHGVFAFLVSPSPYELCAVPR
The target in another series is CYP2C8 (Homo sapiens, UniProt P10632). Kind of series: Inhibition of human CYP2C8 at 10 uM. The class given is ADME.
CYP2C8, sequence (P10632 whole entry): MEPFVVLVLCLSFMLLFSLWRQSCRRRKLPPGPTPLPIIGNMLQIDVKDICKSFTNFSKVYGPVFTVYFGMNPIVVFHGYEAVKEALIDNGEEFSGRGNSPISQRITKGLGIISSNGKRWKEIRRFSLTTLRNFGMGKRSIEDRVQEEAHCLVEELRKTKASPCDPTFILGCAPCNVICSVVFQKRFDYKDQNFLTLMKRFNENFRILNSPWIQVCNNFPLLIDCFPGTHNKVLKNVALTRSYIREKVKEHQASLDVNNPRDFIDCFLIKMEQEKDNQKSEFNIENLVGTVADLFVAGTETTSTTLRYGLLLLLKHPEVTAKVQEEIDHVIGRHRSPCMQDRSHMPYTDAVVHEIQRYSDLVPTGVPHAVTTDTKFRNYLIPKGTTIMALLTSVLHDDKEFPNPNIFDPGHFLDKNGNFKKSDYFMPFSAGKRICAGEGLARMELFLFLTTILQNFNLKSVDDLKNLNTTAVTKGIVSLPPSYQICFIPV
Series [9] concerns the target T1, Bromodomain-containing protein 4. Kind of series: Displacement of APC-labeled biotinylated-avidin from Euphorium-chelated recombinant human BRD4 bromodomain 2 expressed in Escherichia coli preincubated for 15 mins followed by APC-labeled biotinylated-avidin addition and measured after 1 hr under dark condition by TR-FRET assay.
A short description of series [10]: Protein binding in plasma (unknown origin). It is filed as ADME, cell-free. Conditions: human. In a few lines:
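Protein binding reported as percent bound, ketoconazole as reference compound. Run by a contract lab.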

For series [11], the system named is MCF7:TAM1. Put plainly: Antitumor activity against human MCF7:TAM1 cells xenografted in ovariectomized athymic Nude-Foxn1 mouse assessed as tumor growth inhibition at 50 mg/kg/day, po administered via gavage for 4 weeks in presence of fulvestrant. It is filed as functional, organism-based. A digest of the protocol: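 Orthotopic xenografts of MCF-7:Tam1 cells in 4–6 week old female ovariectomized athymic nude (nude/Foxn1) mice, established with daily tamoxifen 1.5 mg/mouse. Daily oral gavage at 50 (mg/kg)/day for 4 weeks in 0.5% (w/v) HPMC/TWEEN80 1% in water, given alongside fulvestrant 1 mg/mouse/week sc. Tumor volume measured weekly by caliper as length × width² × π/6. TGI computed from day 28 versus initial volumes, relative to vehicle.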
Background: Xenograft models place foreign cells or tissue in a host animal.

The subject of series [12] is MCF7:TAM1. Kind of series: Antitumor activity against human MCF7:TAM1 cells xenografted in ovariectomized athymic Nude-Foxn1 mouse assessed as tumor growth inhibition at 50 mg/kg/day, po administered via gavage for 4 weeks. It is filed as functional, organism-based.

CYP2A6, sequence (P11509 whole entry): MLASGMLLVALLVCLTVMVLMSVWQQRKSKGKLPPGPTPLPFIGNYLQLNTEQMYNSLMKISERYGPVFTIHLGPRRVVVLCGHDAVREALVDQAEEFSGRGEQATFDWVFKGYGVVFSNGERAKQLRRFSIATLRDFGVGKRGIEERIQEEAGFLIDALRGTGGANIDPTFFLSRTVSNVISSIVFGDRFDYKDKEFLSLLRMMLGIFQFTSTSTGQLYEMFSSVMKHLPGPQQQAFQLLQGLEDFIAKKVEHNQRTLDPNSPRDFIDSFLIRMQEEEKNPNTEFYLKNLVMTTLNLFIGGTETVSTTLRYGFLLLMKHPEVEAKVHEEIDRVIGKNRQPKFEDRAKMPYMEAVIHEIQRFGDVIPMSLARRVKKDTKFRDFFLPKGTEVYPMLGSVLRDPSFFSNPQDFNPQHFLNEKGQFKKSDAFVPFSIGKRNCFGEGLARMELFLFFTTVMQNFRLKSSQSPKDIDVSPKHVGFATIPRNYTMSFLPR

On to `Cn1cc(-c2cc(NS(C)(=O)=O)c3ccn(Cc4ccc(F)cc4)c3c2)c2ccnc(O)c21`, for which the figures for the pIC50 in series [1] and in [2] were 7.02 and 7.77, respectively.
Turning to `Cc1ncc2n1-c1ccc(Cl)cc1C(c1ccccc1F)=NC2` [MIDAZOLAM], at 10 µM the inhibition against CYP3A4 was 99.5%.
In the case of `Cc1cccc(C)c1Cn1ccc2c(NS(C)(=O)=O)cc(-c3cn(C)c4c(=O)[nH]ccc34)cc21`, the figures for the pIC50 in series [1] and in series [2] were 6.76 and 7.31, respectively.
For the compound `CCS(=O)(=O)Nc1cc(-c2cn(C)c3c(=O)[nH]ccc23)cc2c1ccn2Cc1c(C)cccc1C`, the pIC50 in series [1] was 6.80; in [2], 7.46.
For `Cn1cc(-c2cc(NS(C)(=O)=O)c3ccn(CC4(C)COC4)c3c2)c2cc[nH]c(=O)c21`, the pIC50 in series [1] was 6.74; in series [2], 6.87.
For the compound `COc1nnc2ccc(N3CCC(c4ccc(OCCN5CCN(C)C(=O)[C@H]5C)cc4)CC3)nn12`, the “growth inhibition (GI)” value with MCF7:CFR [3] was “Active”.
Consider `Cc1sc2c(c1C)C(c1ccc(Cl)cc1)=N[C@@H](CC(=O)OC(C)(C)C)c1nnc(C)n1-2`, for which the result with MCF7:CFR [4], in the series with MCF7:CFR [5], in the series on MCF7:CFR [7] and in the series with MCF7:CFR [8] was Active. The “growth inhibition (GI)” value with MCF7:CFR [6] was “inactive”. For the same compound, the pIC50 in series [2] was 7.05. In addition, in the series on MCF7:CFR [3], the “growth inhibition (GI)” value was “Active”.
Consider `O=c1ccc2ccccc2o1` [COUMARIN], for which testing at 10 µM on CYP2A6 gave an inhibition of 98.2%.
Take `CCS(=O)(=O)Nc1cccc2c1nc(-c1cn(C)c3c(=O)[nH]ccc13)n2Cc1ccc(F)cc1`: the pIC50 in series [1] is 5.84; in series [2], 6.15.
In the case of `Cc1cc(F)cc(C)c1Cn1ccc2cc(NS(C)(=O)=O)cc(-c3cn(C)c4c(=O)[nH]ccc34)c21`, the pIC50 in [1] was 5.85; in series [2], 6.28.
Consider `COc1ccc2c(c1)[C@]13CCCC[C@@H]1[C@H](C2)N(C)CC3` [DEXTROMETHORPHAN], for which the inhibition at 10 µM against CYP2D6 stood at 94.4%.
With `C[C@]12CC[C@@H]3c4ccc(O)cc4C[C@@H](CCCCCCCCC[S+]([O-])CCCC(F)(F)C(F)(F)F)[C@H]3[C@@H]1CC[C@@H]2O` (some centres not stated), the “growth inhibition (GI)” value in the series with MCF7:CFR [3] is “inactive”.
On CYP2C8, `CC(=O)O[C@H]1C(=O)[C@@]2(C)[C@H]([C@H](OC(=O)c3ccccc3)[C@]3(O)C[C@H](OC(=O)[C@H](O)[C@@H](NC(=O)c4ccccc4)c4ccccc4)C(C)=C1C3(C)C)[C@]1(OC(C)=O)CO[C@@H]1C[C@@H]2O` [PACLITAXEL] gave an inhibition at 10 µM of 80.9%.
Regarding `Cn1cc(-c2cc(NS(C)(=O)=O)c3ccn(C(C)(c4ccccn4)c4ccccn4)c3c2)c2cc[nH]c(=O)c21`, the negative-log IC50 (pIC50) in series [9] is 7.90; in series [1] it was 7.89; in series [2] it was 8.00.
With `CCS(=O)(=O)Nc1cc(-c2cn(C)c3c(=O)[nH]ccc23)cc2c1ccn2C(c1ccccc1)c1ccccc1`, the values for the negative-log IC50 (pIC50) in series [1] and in series [2] were 7.08 and 7.82, respectively.
On to `CC(=O)N1CCN(c2ccc(OCC3COC(Cn4ccnc4)(c4ccc(Cl)cc4Cl)O3)cc2)CC1` (configuration not stated) [KETOCONAZOLE], for which the PPB in series [10] was 98.35%.
With `CCC(c1ccccn1)(c1ccccn1)n1ccc2c(NS(=O)(=O)CC)cc(-c3cn(C)c4c(=O)[nH]ccc34)cc21`, the results for the pIC50 in series [1] and in series [2] were 8.03 and 8.66, respectively.
On to `CC(C)C(=O)Nc1cc(-c2cn(C)c3c(=O)[nH]ccc23)cc2c1ccn2C(C)(c1ccccn1)c1ccccn1`, for which the pIC50 in [9] is 7.20; in [1] it was 7.89; in series [2], 7.77.
Turning to `Cc1cc(F)ccc1Cn1ccc2c(NS(C)(=O)=O)cc(-c3cn(C)c4c(=O)[nH]ccc34)cc21`, the pIC50 is 6.22 in series [1] and 6.92 in series [2].
Regarding `CCNC(=O)C[C@@H]1N=C(c2ccc(Cl)cc2)c2cc(OC)ccc2-n2c(C)nnc21`, the TGI entry in the series with MCF7:TAM1 [11] is “Active”.
In turn, `CCS(=O)(=O)N(c1cccc2c1nc(-c1cn(C)c3c(=O)[nH]ccc13)n2Cc1ccc(F)cc1)S(=O)(=O)CC` showed a pIC50 in series [2] of 5.75.
For `CCS(=O)(=O)Nc1cc(-c2cn(C)c3c(O)nccc23)cc2c1cnn2Cc1ccc(F)cc1`, the pIC50 in [1] is 7.27; in series [2], 7.60.
`CCS(=O)(=O)Nc1cc(-c2cn(C)c3c(=O)[nH]ccc23)cc2c1ccn2Cc1ccc(F)cc1`: the figures for the pIC50 in series [1] and in series [2] were 7.32 and 7.25, respectively.
For the compound `CC(=O)Nc1cc(-c2cn(C)c3c(=O)[nH]ccc23)cc2c1ccn2C(C)(c1ccccn1)c1ccccn1`, the pIC50 is 7.67 in series [9], 8.08 in series [1] and 7.96 in series [2].
As for `Cn1cc(-c2cc(NS(C)(=O)=O)c3ccn(CC4CC(F)(F)C4)c3c2)c2cc[nH]c(=O)c21`, the pIC50 is 6.79 in series [1] and 7.21 in series [2].
`Cn1cc(-c2cc(C(C)(C)O)c3ccn(C(C)(c4ccccn4)c4ccccn4)c3c2)c2cc[nH]c(=O)c21`: the pIC50 is 6.66 in [9], 7.40 in [1] and 7.70 in series [2].
Regarding `Cc1cc(F)ccc1Cn1ccc2cc(NS(C)(=O)=O)cc(-c3cn(C)c4c(=O)[nH]ccc34)c21`, the pIC50 in series [1] is 6.00; in [2], 5.45.
As to `CC/C(=C(\c1ccccc1)c1ccc(OCCN(C)C)cc1)c1ccccc1`, the TGI entry in the series on MCF7:TAM1 [12] was “inactive”.
Take `Cn1cc(-c2cc(NS(C)(=O)=O)c3ccn(Cc4cccc(F)c4)c3c2)c2cc[nH]c(=O)c21`: the pIC50 in [1] is 6.76; in [2], 7.15.
For `Cn1cc(-c2cc(NS(C)(=O)=O)cc3ccn(Cc4ccc(F)cc4)c23)c2cc[nH]c(=O)c21`, the pIC50 in series [1] is 5.93; in series [2] it was 5.70.
Take `CC/C(=C(\c1ccc(O)cc1)c1ccc(OCCN(C)C)cc1)c1ccccc1`: the “growth inhibition (GI)” value with MCF7:CFR [3] is “inactive”.
As for `Cn1cc(-c2cc(NS(C)(=O)=O)c3cnn(Cc4ccc(F)cc4)c3c2)c2cc[nH]c(=O)c21`, the values for the pIC50 in series [1] and in series [2] were 7.05 and 7.17, respectively.
